For data set [1], the system named is T. cruzi strain HA trypomastigotes. As to conditions: ref Garcia et al. 2010; cited from earlier work.
Data set [2] can be described thus: In vitro cytotoxicity in U-937 cells. It is filed as cell-based. Particulars: human, U-937 cells (non-infected). The procedure, abridged:
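Non-infected U-937 cells at 10^5 cells/mL were mixed 1:1 with compound solutions at 200, 50, 12.5 and 3.125 µg/mL, alongside benznidazole, and held 72 h at 37 °C. MTT was added for 3 h, then formazan was dissolved in isopropanol/SDS and read at 570 nm. Viability was expressed versus unexposed cells, mortality as 100 − %viability, and LC50 was obtained by probit analysis.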

The subject of data set [3] is T. cruzi Talahuen strain intracellular amastigotes. As to the kind of experiment: Anti-T. cruzi in vitro assay in intracellular amastigotes. It is filed as cell-based, Trypanosoma cruzi. As to conditions: for SI (selectivity index = LC50/EC50): LC50 U-937 / EC50 T. cruzi; for antitrypanosomal activity class: classified by EC50 in μg/mL.
Data set [4] relates to T. cruzi blood trypomastigotes (Talahuen strain). Nature of the data set: In vivo therapeutic response in BALB/c mice infected with T. cruzi. On the set-up: species or system Mus musculus (BALB/c mice). As to conditions: at the end of treatment. The procedure, abridged: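 BALB/c mice were inoculated intraperitoneally with 100 blood trypomastigotes of the Tulahuen β-gal strain taken from donor mice. From the first day of parasitaemia, seven groups (n = 6) were dosed orally at 100 mg/kg/day for 25 days with test compound, benznidazole or nothing. Parasitaemia per 0.1 mL blood was counted by hematocrit at TD0, TD25 and PTD30/60/90. Reduction was calculated per mouse against pre-treatment parasitaemia. Mice negative in all tests were scored cured.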

The structures appear in SMILES notation. Several values for one entry are separate records, joined by “and”; a condition that tells them apart may be missing. Equal entries are not always repeated.

As for `COc1cccc(/C=C/c2ccc3ccccc3n2)c1OC` [(E)-2-(2,3-dimetoxystyryl) quinoline], the “inhibition of the presence of the parasite” value in data set [1] is on record as 34.1%.

On to `O=C(Cn1ccnc1[N+](=O)[O-])NCc1ccccc1` [Benznidazol (BZ), Benznidazol, reference compound], for which the CC50 – broadly, the concentration giving 50% cytotoxicity – at 72 h in data set [2] was > 200 µg/mL and 491 µM. Besides, the “SI (selectivity index = LC50/EC50)” value in data set [3] came out at 8.7. In data set [4], the mice cured was 100%. For the same compound, the parasitaemia status result in data set [4] (100 mg/kg/day) was “negative”.

For the compound `CC(=O)Oc1ccc(/C=C/c2ccc3cccc(OC(C)=O)c3n2)c(OC(C)=O)c1` [Compound 3g, (E)-4-(2-(8-Acetoxyquinolin-2-yl)vinyl)-1,3-phenylene diacetate], in data set [2], the CC50 at 72 h is 6.9 µg/mL and 17.2 µM. For the same compound, in data set [3], the antitrypanosomal activity class entry is recorded as “moderate (Moderate activity: 25 μg/mL > EC50 < 50 μg/mL)”.

Consider `COc1cc(/C=C/c2ccc3cccc(OC(C)=O)c3n2)ccc1OC(C)=O` [Compound 3h, (E)-2-(4-Acetoxy-3-methoxystyryl)quinolin-8-yl acetate], for which, in data set [2], the CC50 at 72 h is 5.9 µg/mL and 15.6 µM. For the same compound, in data set [3], the “SI (selectivity index = LC50/EC50)” value is on record as 0.2 and the antitrypanosomal activity class entry was “moderate (Moderate activity: 25 μg/mL > EC50 < 50 μg/mL)”.

Source of the values: PMC8134988 (Heliyon, 2021).
